ChEMBL document CHEMBL1151693, “Design, synthesis, and pharmacological evaluation of N-bicyclo-5-chloro-1H-indole-2-carboxamide derivatives as potent glycogen phosphorylase inhibitors” (Bioorg Med Chem, 2008)
Values belong to the compound of their own block, whether it stands above or below them.

Key:
[1] = target: T1, Glycogen phosphorylase, liver form (Homo sapiens, UniProt P06737); test: Inhibition of active form of human liver glycogen phosphorylase
T1 sequence (P06737 whole entry): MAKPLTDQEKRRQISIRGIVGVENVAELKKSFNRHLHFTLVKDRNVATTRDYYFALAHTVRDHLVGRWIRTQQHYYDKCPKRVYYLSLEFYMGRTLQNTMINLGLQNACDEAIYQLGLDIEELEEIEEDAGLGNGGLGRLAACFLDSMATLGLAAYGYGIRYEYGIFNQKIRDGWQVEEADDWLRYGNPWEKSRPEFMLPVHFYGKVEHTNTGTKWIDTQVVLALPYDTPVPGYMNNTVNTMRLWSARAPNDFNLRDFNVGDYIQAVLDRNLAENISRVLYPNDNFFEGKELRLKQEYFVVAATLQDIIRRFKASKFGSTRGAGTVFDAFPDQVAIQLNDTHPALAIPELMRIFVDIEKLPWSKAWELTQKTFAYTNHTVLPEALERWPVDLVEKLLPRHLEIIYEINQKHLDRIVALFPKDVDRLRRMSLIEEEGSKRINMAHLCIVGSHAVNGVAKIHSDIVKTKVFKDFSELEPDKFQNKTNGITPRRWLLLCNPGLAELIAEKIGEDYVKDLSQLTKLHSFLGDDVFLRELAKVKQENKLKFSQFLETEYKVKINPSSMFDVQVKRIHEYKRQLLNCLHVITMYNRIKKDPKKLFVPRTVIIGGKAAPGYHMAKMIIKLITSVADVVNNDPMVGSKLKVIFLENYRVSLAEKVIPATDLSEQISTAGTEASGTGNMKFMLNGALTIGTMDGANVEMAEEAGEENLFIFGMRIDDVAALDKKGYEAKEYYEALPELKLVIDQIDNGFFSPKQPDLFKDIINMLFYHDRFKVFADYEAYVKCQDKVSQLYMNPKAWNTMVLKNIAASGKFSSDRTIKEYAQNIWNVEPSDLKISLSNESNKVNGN

Hepatocyte = test: Inhibition of glucagon-induced glucose output in cultured rat primary hepatocytes; assay type: functional, cell-based
Mus musculus [2] = test: Hypoglycemic activity in db/db mouse assessed as reduction of plasma glucose at 3 mg/kg, po after 2 hrs relative to control; assay type: functional; parameters: scale not given: the % may be the effect or the level left
Summary of the method: (§1)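 Diabetic db/db mice were dosed orally. Plasma glucose was measured 2 h post-dose in drug-treated and vehicle-treated control animals. Activity is the percent decrease in plasma glucose versus the vehicle controls. Significance versus control was tested by Dunnett's test or Student's t-test.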

Mus musculus [3] = test: Hypoglycemic activity in db/db mouse assessed as reduction of plasma glucose at 10 mg/kg, po after 2 hrs relative to control; assay type: functional; parameters: scale not given: the % may be the effect or the level left; summary of the method: as §1
[4] = AUC (0 to infinity) in Sprague-Dawley rat at 1 mg/kg, iv; assay type: ADME, organism-based; parameters: time infinity, dose 1 mg/kg, route intravenous; conditions: plasma
Summary of the method: (§2)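 Pharmacokinetics were determined in male SD rats after intravenous or oral administration.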

[5] = Half life in Sprague-Dawley rat at 1 mg/kg, iv; assay type: ADME, organism-based; parameters: dose 1 mg/kg, route intravenous; conditions: in vivo; summary of the method: as §2
[6] = AUC (0 to infinity) in Sprague-Dawley rat at 3 mg/kg, po; assay type: ADME, organism-based; parameters: time infinity, dose 3 mg/kg, route oral; conditions: plasma; summary of the method: as §2
[7] = Cmax in Sprague-Dawley rat at 3 mg/kg, po; assay type: ADME, organism-based; parameters: dose 3 mg/kg, route oral; conditions: in vivo; summary of the method: as §2
[8] = Tmax in Sprague-Dawley rat at 3 mg/kg, po; assay type: ADME, organism-based; parameters: dose 3 mg/kg, route oral; conditions: in vivo; summary of the method: as §2
[9] = Oral bioavailability in Sprague-Dawley rat at 3 mg/kg; assay type: ADME, organism-based; conditions: in vivo; summary of the method: as §2
[10] = Total clearance in Sprague-Dawley rat at 1 mg/kg, iv; assay type: ADME, organism-based; parameters: dose 1 mg/kg, route intravenous; conditions: in vivo; summary of the method: as §2
[11] = Volume of distribution in Sprague-Dawley rat at 1 mg/kg, iv; assay type: ADME, organism-based; parameters: dose 1 mg/kg, route intravenous; conditions: in vivo; summary of the method: as §2
Mus musculus [12] = test: Hypoglycemic activity in db/db mouse assessed as reduction of plasma glucose at 30 mg/kg, po after 2 hrs relative to control; assay type: functional; parameters: scale not given: the % may be the effect or the level left; summary of the method: as §1

IC50 [1]: 48 nM
SMILES: O=C(Nc1ccc2c(c1F)CCC(F)(F)C2O)c1cc2cc(Cl)ccc2[nH]1 (configuration not stated)

IC50 [1]: 36 nM
SMILES: O=C(Nc1c(F)cc2c(c1F)CCC(F)(F)C2O)c1cc2cc(Cl)ccc2[nH]1 (configuration not stated)

IC50 [1]: 160 nM
SMILES: O=C(Nc1c(F)cc2c(c1F)CCC(F)(F)[C@H]2O)c1cc2cc(Cl)ccc2[nH]1

IC50 [1]: 20 nM
AUC(0-inf) [4]: 930 ng·h/mL
half-life [5]: 12 h
AUC(0-inf) [6]: 2780 ng·h/mL
Cmax [7]: 785 ng/mL
Tmax [8]: 0.5 h
bioavailability [9]: 100%
clearance [10]: 17.9 mL/min/kg
Vd [11]: 18.1 L/kg
SMILES: O=C(Nc1c(F)cc2c(c1F)CCC(F)(F)[C@@H]2O)c1cc2cc(Cl)ccc2[nH]1
IC50 (Hepatocyte): 690 nM
Activity (Mus musculus [2]): 14%
Activity (Mus musculus [3]): 26%

IC50 [1]: > 10000 nM
SMILES: CC1(C)CCc2cc(NC(=O)c3cc4cc(Cl)ccc4[nH]3)ccc2C1O (configuration not stated)

SMILES: O=C(N[C@@H](Cc1ccc(F)cc1)C(=O)N1CCC(O)CC1)c1cc2cc(Cl)ccc2[nH]1
Activity (Mus musculus [12]): 24%
